Screening data from PubChem BioAssay.
The full list was thinned out, with hits kept by preference.
Insulin prom act = activators of insulin promoter-driven GFP, primary screen, imaging, TRM-6 cells (human fetal islet line), eGFP reporter, cell count; plate-scaled: unstimulated 0, stimulated control 100; activation, % at 2 µM; hit rate 0.81% among 130,000; AID 1296, 2008;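 active = activation at 2 µM above a set limit, confirmed on inspection of the cell images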;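 also: share of cells whose green reporter signal exceeds an intensity cutoff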
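Assay system: TRM-6 insulin promoter–eGFP reporter cells / Input: 1,000 cells per well / Medium: Low-glucose (5.5 mM) medium with tamoxifen / Also added: tamoxifen inducer, 0.75 µM, in seeding medium / Timing: overnight tamoxifen, then two-day compound incubation at 37 °C / Signal: automated fluorescence imaging of paraformaldehyde-fixed, Hoechst-counterstained cells, green channel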
An asterisk follows results filed as active.

SMILES	Insulin prom act
CCOC(=O)NC1(C(F)(F)F)NC(=O)N(c2ccc(F)cc2)C1=O (configuration not stated)	7
O=C(N=C1SCC(=O)N1c1ccccc1)c1ccco1	7
O=C(CSc1nc2ccccc2s1)NNC(=S)Nc1ccccc1	-3
COc1cc2c(cc1NC(=O)COc1ccccc1OC)oc1ccccc12	3
S=C(c1ccc(-c2ccccc2Cl)o1)N1CCOCC1	7
Cc1ccc(N(CC(=O)NCCSc2ccccn2)S(=O)(=O)c2ccc(F)cc2)cc1	171
Cc1cc(C)n2c(Br)c(CN3CCCC(C)C3)nc2n1 (configuration not stated)	-5
Cc1cc(NCCO)nc(-n2nc(C)cc2C)n1	-79
Cn1c(=O)c2c(SCCN3CCOCC3)nc(C3CCCC3)nc2n(C)c1=O	-9
CC1(C)NC(=O)N(CC(O)Cn2nnc3ccccc32)C1=O (configuration not stated)	0
Cc1c(NS(=O)(=O)c2ccc(Br)s2)c(=O)n(-c2ccccc2)n1C	5
COc1cccc(C2=NOC(C(=O)Nc3ccccc3SC)C2)c1 (configuration not stated)	286
Cc1ccc(Cn2cc(SCC(N)=O)c3ccccc32)cc1	-6
COc1ccc(CCNC2CC(=O)N(N(C)C)C2=O)cc1OC (configuration not stated)	-3
O=C(CSc1nnnn1C1CCCCC1)NCc1cccc(C(=O)O)c1	-3
Cc1ccc(-c2nnn(CC(=O)N(Cc3cccs3)C(C(=O)NCC3CCCO3)c3ccco3)n2)o1 (configuration not stated)	117
Cc1ccc(NC(=O)CSc2nn(-c3ccccc3)c(=S)s2)cc1S(=O)(=O)N(C)C	5
Cc1[nH]c2ccccc2c1CCN(Cc1cccnc1)C(=S)Nc1ccc(F)cc1	0
C/C(=N\NC(=O)c1c(Cl)c(C)nn1C)c1cccc(NC(=O)COc2ccc(Cl)cc2)c1	-3
O=C(c1cc(COc2ccc(F)cc2F)on1)N1CCSCC1	0
Nn1c(SCC(=O)Nc2ccc3c(c2)OCO3)nnc1-c1ccccc1	-6
CCOC(=O)c1c(CN2CCN(C)CC2)oc2ccc(OC)cc12	138*
O=[N+]([O-])c1ccccc1S(=O)(=O)Oc1ccc(C(=S)N2CCOCC2)cc1	7
Cc1cccc(NC(=O)CCSc2nnc(Cc3ccccc3)o2)c1	9
O=C(CCc1[nH]c2ccccc2c1Sc1ccccc1)NCCO	3
SMILES	Insulin prom act
Cc1ccc2nc(/C(C#N)=C\c3cc(C)n(-c4cccc([N+](=O)[O-])c4)c3C)[nH]c2c1	0
COC(=O)C1CN(S(=O)(=O)c2ccc(C)cc2)CCN1S(=O)(=O)c1ccc(C)cc1 (configuration not stated)	136*
COC(=O)c1cn(C(=O)c2ccc(Br)o2)c2ccccc12	0
COc1ccc(/C=C/C(=O)NC(CCSC)C(=O)O)cc1 (configuration not stated)	7
Cc1cccc(C)c1NC(=O)C1(N2CCN(C(=O)c3ccco3)CC2)CCCCC1	179
CS(=O)(=O)N(CC(N)=O)c1cccc(Br)c1	514*
Cc1cccc(-n2c(SCc3ccc([N+](=O)[O-])cc3)nnc2-c2c[nH]c3ccccc23)c1	6
NC(=O)C1CCN(CC(=O)NC2CCCc3ccccc32)CC1 (configuration not stated)	-4
Cc1ccccc1NC(=O)c1cccc2nc3ccccc3nc12	233*
N#C/C(=C/c1ccc(-c2ccc(S(N)(=O)=O)cc2)o1)c1nc2ccccc2s1	257*
COc1cccc(N2CCN(CC(=O)NC(=O)NCc3ccco3)CC2)c1	-8
CCOc1ccc(-n2c(Cc3cc(=O)[nH]c(=O)[nH]3)nnc2SCC(=O)Nc2nnc(C)s2)cc1	5
O=C(CNc1ccccc1)NN=C1CCCC1	6
COC(=O)c1cn(-c2ccccc2)c(C)c1C(=O)OC	592*
COc1ccc(Br)cc1C(=O)Nc1ccc(N2CCN(S(C)(=O)=O)CC2)cc1	356
COc1ccc(-c2noc(CCN3C(=O)c4ccccc4C3=O)n2)cc1OC	-9
CCOC(=O)N1CCN(C(=O)CSc2ccc(-c3ccncc3)nn2)CC1	-75
COc1cc2c(cc1OC)C1=C(C#N)CC/C(=N\S(=O)(=O)c3cccc(Cl)c3)N1CC2	87*
CC12CCC(C(=O)Nc3cc(Cl)ccc3Cl)(C(Br)C1=O)C2(C)C (configuration not stated)	-3
Cc1cc(C)nc(SCC(=O)Nc2ccc(N3CCOCC3)cc2)n1	-10
CCOc1ccccc1-n1c(SCC(N)=O)nnc1-c1ccccc1	154*
Cc1ccc(S(=O)(=O)N(CC(=O)N2CCCCC2)c2cccc(C)c2)cc1	114
O=C(CSc1nn(-c2ccccc2)c(=S)s1)Nc1ncccn1	377*
N#Cc1ccccc1Cn1cc(/C=N/Nc2ccc([N+](=O)[O-])cn2)c2ccccc21	400*
CCOC(=O)N1CCN(/C=C(\C#N)c2nc3ccccc3s2)CC1	7
COc1ccc(-c2nnc(SCC(=O)c3ccc[nH]3)n2-c2ccccc2)cc1	0
O=C(O)C1CCCN(C(=O)NCc2ccccc2)C1 (configuration not stated)	5
CCN(CCCNC(=O)C1CCN(S(=O)(=O)N2CCOCC2)CC1)c1cccc(C)c1	114
